Assay results pooled from the literature.
Target: LIM domain kinase 1 (LIMK1, Homo sapiens, UniProt P53667)

Cc1cc(NC(=O)c2cccc(S(F)(F)(F)(F)F)c2)cc(-n2ccn3nc(-c4cccnc4)cc23)c1 — remaining binding (cell-free assay; competition with immobilised ligand; 1 µM): 100%
C=CC(=O)N1CCC(C(=O)NCC(=O)N2CCN(c3nc(-c4cnc(N)nc4C(F)F)nc(N4CCOCC4)n3)CC2)CC1 — remaining binding (binding; competition with immobilised ligand; 1 µM): 100%
CNC(=O)[C@@H]1CC[C@@H](n2c(-c3ccc4cnccc4c3)nc3ccc(C(=O)NCc4cccc(C(N)=O)c4)cc32)C1 — remaining binding (binding; competition with immobilised ligand; 1 µM): 100%
CCCCN(CCCC)C(=O)CN1C[C@@H](c2cc(OC)c3c(c2)OCO3)[C@H](C(=O)O)[C@H]1CC(C)(C)CCC — remaining binding (cell-free assay; competition with immobilised ligand; 1 µM): 99%
Cc1cnn2ncc(-c3ccnc(N(C)C)n3)c2c1 — remaining binding (binding; 1 µM): 100%
N#CC1(c2ccccn2)CCN(Cc2cc(C(=O)N3CCCC3)c(=O)n3ccccc23)CC1 — remaining binding (cell-free assay; competition with immobilised ligand; 1 µM): 98%
COc1cnc(Nc2cccc(S(N)(=O)=O)c2)nc1N1CCN(c2ccccc2)CC1 — remaining binding (binding; competition with immobilised ligand; 1 µM): 100%
CN(CCCC(F)(F)F)c1nccc(-c2cnn3ncccc23)n1 — remaining binding (binding; 1 µM): 86%
COc1cc(-c2cn(C3CCc4c(F)cccc4N(CC(F)(F)F)C3=O)nn2)ccc1-n1cnc(C)c1 (centres unmarked) — remaining binding (cell-free assay; competition with immobilised ligand; 1 µM): 100%
COc1ccnn2ncc(-c3ccnc(N(C)C)n3)c12 — remaining binding (binding; 1 µM): 100%
O=C(Nc1c[nH]nc1C(=O)NC1CCNCC1)c1cc(F)cc(F)c1 — remaining binding (binding; competition with immobilised ligand; 1 µM): 97%
CN(C)c1nccc(-c2cnc3ncccn23)n1 — remaining binding (binding; 1 µM): 100%
c1cncc(-c2cccc(Nc3nccc(NC4CCCCC4)n3)c2)c1 — remaining binding (binding; competition with immobilised ligand; 10 µM): 56%
Cc1cnc(Nc2ccc(C(=O)N3CCC(N4CCCC4)CC3)cc2)nc1-c1cc2ccccc2s1 — remaining binding (binding; competition with immobilised ligand; 1 µM): 55%
C[C@@H]1CCN(c2nccc(-c3cnn4ncccc34)n2)C1 — remaining binding (binding; 1 µM): 100%
O=C(c1ccc(Nc2ncc(Cl)c(-c3ccc(Cl)s3)n2)cc1)N1CCC(N2CCCC2)CC1 — remaining binding (binding; competition with immobilised ligand; 1 µM): 40%
CCC(=N\O)/C(C)=C/c1ccc(F)cc1 — remaining binding (cell-free assay; competition with immobilised ligand; 1 µM): 78%
O=C(c1ccc(Nc2ncc(Cl)c(-c3cc4ccccc4s3)n2)cc1)N1CCC(N2CCCC2)CC1 — remaining binding (binding; competition with immobilised ligand; 1 µM): 53%
O=C(NCc1ncc(C(F)(F)F)cc1Cl)c1ccc2c(c1)C1(CCS(=O)(=O)CC1)[C@@H](C1CC1)N2S(=O)(=O)c1ccc(F)cc1 — remaining binding (cell-free assay; competition with immobilised ligand; 1 µM): 91%
N[C@H]1CCN(c2nccc(-c3cnn4ncccc34)n2)C1 — remaining binding (binding; 1 µM): 81%
